Data: ChEMBL document CHEMBL4622961, “Design, Synthesis, and Preliminary Immunological Studies of MUC1-Based Antitumor Vaccines Adjuvanted with R- and S-FSL-1” (2020)
Calls of active or inactive are those of the source. The rule behind the calls is not given here.

Key:
Peritoneal macrophage [1] = experiment: Adjuvanted-antitumor vaccine activity in C57BL/6 mouse peritoneal macrophages assessed as induction of IL-6 production after 24 hrs by ELISA; type: functional, cell-based
Method in brief: (§1)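 Peritoneal macrophages were harvested from C57BL/6 mice and incubated with the adjuvanted vaccine constructs. IL-6 and IL-12 released into the culture supernatant were quantified against a PBS control. Values are given as mean ± SD.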

Peritoneal macrophage [2] = experiment: Adjuvanted-antitumor vaccine activity in C57BL/6 mouse peritoneal macrophages assessed as induction of IL-12 production after 24 hrs by ELISA; type: functional, cell-based; method in brief: as §1
Mus musculus [3] = experiment: Adjuvanted-antitumor vaccine activity in C57BL/6 mouse assessed as induction of IgG production in serum at 4 nmol, ip administered […] and measured after 1 week post last dose by ELISA; type: functional, organism-based
Method in brief: (§2)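 Female C57BL/6 mice, immunized intraperitoneally on days 0, 14, 28 and 42 (PBS group as control). Sera were collected 1 week after the last dose. ELISA measured total IgG titer or the IgG1, IgG2b, IgG2c and IgG3 isotypes. Values are given as mean ± SD.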

Mus musculus [4] = experiment: Adjuvanted-antitumor vaccine activity in C57BL/6 mouse assessed as potentiation of MUC1 specific Th2 immune response by measuring increase in serum IgG1 level at 4 nmol, ip administered on […] and measured after 1 week post last dose by ELISA; type: functional, organism-based; method in brief: as §2
Mus musculus [5] = experiment: Aduvanted-antitumor vaccine activity in C57BL/6 mouse assessed as potentiation of MUC1 specific Th1 immune response by measuring increase in serum IgG2c level at 4 nmol, ip administered […] and measured after 1 week post last dose by ELISA; type: functional, organism-based; method in brief: as §2
Mus musculus [6] = experiment: Adjuvanted-antitumor vaccine activity in C57BL/6 mouse assessed as potentiation of MUC1 mediated immune response by measuring increase in serum IgG2b level at 4 nmol, ip administered on […] and measured after 1 week post last dose by ELISA; type: functional, organism-based; method in brief: as §2
Mus musculus [7] = experiment: Adjuvanted-antitumor vaccine activity in C57BL/6 mouse assessed as potentiation of MUC1 mediated immune response by measuring increase in serum IgG3 level at 4 nmol, ip administered on […] and measured after 1 week post last dose by ELISA; type: functional, organism-based; method in brief: as §2
Mus musculus [8] = experiment: Adjuvanted-antitumor vaccine activity in C57BL/6 mouse assessed as induction of MUC1-specific antisera production by measuring binding activity with MCF7 cells expressing MUC1 at 4 nmol, ip administered on […] and measured after 1 week post-last dose by incubating cells with compound-immunized mouse sera for 1 hr by FACS analysis; type: functional, organism-based
Method in brief: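 Antisera were collected 1 week after the fourth ip immunization (days 0, 14, 28, 42) of female C57BL/6 mice. MUC1-expressing human breast cancer MCF-7 cells were incubated with the antisera, then with FITC-labelled goat anti-mouse antibody, and binding was read by flow cytometry. The PBS-immunized group served as control.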

Mus musculus [9] = experiment: Adjuvanted-antitumor vaccine activity in C57BL/6 mouse assessed as potentiation of Th1 mediated response by measuring increase in IFN-gamma level in splenocytes at 4 nmol, ip administered […] and measured after 1 week post-last dose by incubating splenocytes with MUC1 peptide for 48 hrs by ELISA; type: functional, organism-based
Method in brief: (§3)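 Splenocytes came from female C57BL/6 mice immunized ip on days 0, 14, 28 and 42. They were restimulated in culture with MUC1 peptide (10 μg/mL), and IL-4, IL-6, IL-12 and IFN-γ were measured in the supernatants. A PBS-immunized group served as comparison.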

Mus musculus [10] = experiment: Adjuvanted-antitumor vaccine activity in C57BL/6 mouse assessed as potentiation of Th1 mediated response by measuring increase in IL-12 level in splenocytes at 4 nmol, ip administered on […] and measured after 1 weeks post-last dose by incubating splenocytes with MUC1 peptide for 48 hrs by ELISA; type: functional, organism-based; method in brief: as §3
Mus musculus [11] = experiment: Adjuvanted-antitumor vaccine activity in C57BL/6 mouse assessed as potentiation of Th2 mediated response by measuring increase in IL-6 level in splenocytes at 4 nmol, ip administered […] and measured after 1 weeks post-last dose by incubating splenocytes with MUC1 peptide for 48 hrs by ELISA; type: functional, organism-based; method in brief: as §3
Mus musculus [12] = experiment: Adjuvanted-antitumor vaccine activity in C57BL/6 mouse assessed as potentiation of Th2 mediated response by measuring increase in IL-4 level in splenocytes at 4 nmol, ip administered on […] and measured after 1 weeks post-last dose by incubating splenocytes with MUC1 peptide for 48 hrs by ELISA; type: functional, organism-based; method in brief: as §3
Mus musculus [13] = experiment: Adjuvanted-antitumor vaccine activity in C57BL/6 mouse assessed as potentiation of MUC1 specific Th2 immune response by measuring ratio of IgG1 to IgG2c in serum at 4 nmol, ip administered […] and measured after 1 week post last dose by ELISA; type: functional
Method in brief: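 Sera from female C57BL/6 mice given ip doses on days 0, 14, 28 and 42 were taken 1 week after the last dose. IgG1 and IgG2c were measured by ELISA and expressed as an IgG1/IgG2c ratio; a ratio above 1 was read as a Th2-type response.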

`CCCCCCCCCCCCCCCC(=O)OC[C@@H](CSC[C@H](N)C(=O)NCC(=O)N[C@@H](CC(=O)O)C(=O)N1CCC[C@H]1C(=O)N[C@@H](CCCCN)C(=O)N[C@@H](Cc1c[nH]cn1)C(=O)N1CCC[C@H]1C(=O)N[C@@H](CCCCN)C(=O)N[C@@H](CO)C(=O)N[C@@H](Cc1ccccc1)C(=O)NCC(=O)NCC(=O)NCC(=O)N[C@@H](Cc1c[nH]cn1)C(=O)NCC(=O)N[C@H](C(=O)N[C@H](C(=O)N[C@@H](CO)C(=O)N[C@@H](C)C(=O)N1CCC[C@H]1C(=O)N[C@@H](CC(=O)O)C(=O)N[C@H](C(=O)N[C@@H](CCCNC(=N)N)C(=O)N1CCC[C@H]1C(=O)N[C@@H](C)C(=O)N1CCC[C@H]1C(=O)NCC(=O)N[C@@H](CO)C(=O)N[C@H](C(=O)N[C@@H](C)C(=O)N1CCC[C@H]1C(=O)N1CCC[C@H]1C(=O)N[C@@H](C)C(=O)O)[C@@H](C)O)[C@@H](C)O)[C@@H](C)O)C(C)C)OC(=O)CCCCCCCCCCCCCCC` was tested, and the Activity (Peritoneal macrophage [1]) was “Active”, the Activity (Peritoneal macrophage [2]) was “Active” and the Activity (Mus musculus [3]) was “Active”. For the same molecule, the Activity (Mus musculus [4]) was “Active”, the Activity (Mus musculus [5]) was “Active” and the Activity (Mus musculus [6]) was “Active”. For the same molecule, the Activity (Mus musculus [7]) was “Active”, the Activity (Mus musculus [8]) was “Active” and the Activity (Mus musculus [9]) was “Active”. For the same molecule, the Activity (Mus musculus [10]) was “Active”, the Activity (Mus musculus [11]) was “Active” and the Activity (Mus musculus [12]) was “Active”. For the same molecule, the Ratio (Mus musculus [13]) was greater than 1.
In the case of `CCCCCCCCCCCCCCCC(=O)OC[C@H](CSC[C@H](N)C(=O)NCC(=O)N[C@@H](CC(=O)O)C(=O)N1CCC[C@H]1C(=O)N[C@@H](CCCCN)C(=O)N[C@@H](Cc1c[nH]cn1)C(=O)N1CCC[C@H]1C(=O)N[C@@H](CCCCN)C(=O)N[C@@H](CO)C(=O)N[C@@H](Cc1ccccc1)C(=O)NCC(=O)NCC(=O)NCC(=O)N[C@@H](Cc1c[nH]cn1)C(=O)NCC(=O)N[C@H](C(=O)N[C@H](C(=O)N[C@@H](CO)C(=O)N[C@@H](C)C(=O)N1CCC[C@H]1C(=O)N[C@@H](CC(=O)O)C(=O)N[C@H](C(=O)N[C@@H](CCCNC(=N)N)C(=O)N1CCC[C@H]1C(=O)N[C@@H](C)C(=O)N1CCC[C@H]1C(=O)NCC(=O)N[C@@H](CO)C(=O)N[C@H](C(=O)N[C@@H](C)C(=O)N1CCC[C@H]1C(=O)N1CCC[C@H]1C(=O)N[C@@H](C)C(=O)O)[C@@H](C)O)[C@@H](C)O)[C@@H](C)O)C(C)C)OC(=O)CCCCCCCCCCCCCCC`, the Activity (Peritoneal macrophage [1]) is reported as “Active”, the Activity (Peritoneal macrophage [2]) is reported as “Active” and the Activity (Mus musculus [3]) is reported as “Active”. For the same molecule, the Activity (Mus musculus [4]) was “Active”, the Activity (Mus musculus [5]) was “Active” and the Activity (Mus musculus [6]) was “Active”. For the same molecule, the Activity (Mus musculus [7]) was “Active”, the Activity (Mus musculus [8]) was “Active” and the Activity (Mus musculus [9]) was “Active”. The Activity (Mus musculus [10]) was “Active”, the Activity (Mus musculus [11]) was “Active” and the Activity (Mus musculus [12]) was “Active”. The Ratio (Mus musculus [13]) was greater than 1.
